Measurements from ChEMBL document CHEMBL3763015 (Bioorg Med Chem, 2016).
The source made the active and inactive calls. The calls are words filed in the database; no cut-off is given here.

Experiments:
HeLa = experiment: Cytotoxicity against human HeLa cells assessed as cell death at 200 uM by […]; format: cell-based
Procedure, shortened: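 HeLa cells were grown in DMEM with 5% FBS and 1% penicillin–streptomycin. 100 μl of 5000 cells/ml was seeded and held 24 h at 37 °C, 5% CO2. Compound at 200 μM, with rotenone control, was added for 24 h. WST-8/1-methoxy PMS was added for 2 h, and absorbance read at 450 nm against 630 nm. Result reported as cell death ratio.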

Cathepsin B (Bos taurus) [1] = target: Cathepsin B (Bos taurus) (UniProt P07688); experiment: Inhibition of bovine spleen cathepsin B using Z-Arg-Arg-MCA as substrate at 1 mM incubated for 10 mins
Procedure, shortened: (§1)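 10 mU enzyme preincubated 10 min at 40 °C in 50 mM MES pH 6.0 with 2 mM DTT and 0.1% Brij-35. Z-Arg-Arg-MCA and inhibitor in DMSO were then added and incubated 10 min at 40 °C. Reaction stopped with sodium monochloroacetate/acetate buffer, pH 4.3. Screening was at 1.0 mM inhibitor; IC50 runs used 1 nM to 1 mM.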

Cathepsin B = Cathepsin B (Bos taurus, UniProt P07688); experiment: Inhibition of bovine spleen cathepsin B using Z-Arg-Arg-MCA as substrate incubated for 10 mins; procedure, shortened: as §1
Cathepsin B (Bos taurus) [2] = target: Cathepsin B (Bos taurus) (UniProt P07688); experiment: Competitive inhibition of bovine spleen cathepsin B using Z-Arg-Arg-MCA as substrate incubated for 10 mins by Lineweaver-Burk plot

| SMILES | Activity (HeLa) [%] | inhibition (Cathepsin B (Bos taurus) [1]) | IC50 (Cathepsin B) [µM] | inhibition (Cathepsin B (Bos taurus) [2]) |
| --- | --- | --- | --- | --- |
| O=C(/C=C/c1ccccc1)N[C@@H](COC(=O)c1ccccc1)C(=O)NC1CCCCC1 | < 20 | 34% | – | – |
| COc1cc(/C=C/C(=O)N[C@@H](COC(=O)c2ccccc2)C(=O)NC2CCCCC2)cc(OC)c1OC | < 20 | 21% | – | – |
| COc1cccc(/C=C/C(=O)N[C@@H](COC(=O)c2ccccc2)C(=O)NC2CCCCC2)c1 | < 20 | 36% | – | – |
| COc1cc(/C=C/C(=O)N[C@@H](COC(=O)c2ccccc2)C(=O)NC2CCCCC2)cc(OC)c1 | < 20 | inactive | – | – |
| O=C(/C=C/c1ccccc1)N[C@@H](COC(=O)CCc1ccccc1)C(=O)NC1CCCCC1 | – | 82% | – | – |
| O=C(/C=C/c1ccc(OC(=O)c2ccccc2)cc1)N[C@H](COC(=O)c1ccccc1)C(=O)NC1CCCCC1 | – | 19% | – | – |
| COc1cc(/C=C/C(=O)N[C@H](COC(=O)c2ccccc2)C(=O)NC2CCCCC2)cc(OC)c1OC | – | 70% | 500 | – |
| COc1cc(/C=C/C(=O)N[C@H](COC(=O)c2ccccc2)C(=O)NC2CCCCC2)cc(OC)c1 | – | 22% | – | – |
| COc1cccc(/C=C/C(=O)N[C@H](COC(=O)c2ccccc2)C(=O)NC2CCCCC2)c1 | – | 44% | – | – |
| O=C(/C=C/c1ccccc1)N[C@H](COC(=O)c1ccccc1)C(=O)NC1CCCCC1 | – | inactive | – | – |
| COc1ccc(/C=C/C(=O)N[C@@H](COC(=O)c2ccccc2)C(=O)NC2CCCCC2)cc1OC | – | 88% | – | – |
| O=C(/C=C/c1ccc(OC(=O)c2ccccc2)cc1)N[C@@H](COC(=O)c1ccccc1)C(=O)NC1CCCCC1 | < 20 | 35% | – | – |
| COc1ccccc1/C=C/C(=O)N[C@@H](COC(=O)c1ccccc1)C(=O)NC1CCCCC1 | – | 67% | 170 | Active |
